Experimental findings from ChEMBL document CHEMBL2424585, “Biological evaluation of hyperforin and its hydrogenated analogue on bacterial growth and biofilm production” (2013) are described below.

Usually MIC stands for the smallest concentration in the dilution series that meets the test's criterion for growth inhibition.

The structures appear in SMILES notation. Converted amounts (≈) assume the structure as drawn. The source made the active and inactive calls.

What all share (assay type): functional
For experiment [1], the system named is Enterococcus faecalis. Briefly: Antibacterial activity against Enterococcus faecalis ATCC 29212 after 18 hrs by MTT assay. The settings on record: ATCC 29212, 18 h. In a few lines: (§1)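 Broth microdilution MIC per CLSI M7-A6. Serial 2-fold dilutions in cation-adjusted Mueller-Hinton broth (20 mg/L Ca2+, 10 mg/L Mg2+), ranging 16 to 0.25 μg/mL (DMSO stock) or 256 to 0.25 μg/mL (ethanol stock). Inoculum 5 × 10^5 cfu in saline. Incubated 37 °C, 18 h. Growth detected by MTT colour change. MIC = lowest concentration with no visible growth.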
For orientation: Tetrazolium assays rely on reduction of a dye to a coloured formazan, in cell work by metabolically active cells.

In experiment [2] the test system is Enterococcus faecalis. The experiment can be described thus: Antibacterial activity against Enterococcus faecalis ATCC 29212 after 18 hrs by XTT assay. In a few lines:
(§2)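 Mature biofilms grown in TSB + 2% glucose from ~10^5 cfu/mL: 4 h shaken adhesion at 37 °C, medium replaced, then 24 h at 37 °C. Rinsed with PBS, then serial dilutions (150–18.7 or 25–6.25 μg/mL; PEG-200 vehicle for one agent) added for 18 h at 37 °C with shaking. Viability read by XTT–menadione, 2 h dark, 492 nm. MBIC = lowest concentration with no detectable biofilm growth. Triplicate.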

For experiment [3], the system named is Staphylococcus aureus. The experiment can be described thus: Antibacterial activity against Staphylococcus aureus SA1199B after 18 hrs by MTT assay. In a few lines: as §1
The test system of experiment [4] is Staphylococcus aureus. Briefly: Antibacterial activity against methicillin-resistant Staphylococcus aureus Ig5 clinical isolate after 18 hrs by XTT assay. In a few lines:
as §2

The test system of experiment [5] is Staphylococcus aureus. The experiment can be described thus: Antibacterial activity against Staphylococcus aureus ATCC 29213 after 18 hrs by MTT assay. Particulars: ATCC 29213, 18 h. In a few lines:
as §1

For experiment [6], the system named is Staphylococcus aureus. Briefly: Antibacterial activity against Staphylococcus aureus ATCC 29213 assessed as reduction of microorganisms in biofilm at 25 ug/ml after 18 hrs by XTT assay relative to untreated control. Details: scale not given: the % may be the effect or the level left. In a few lines:
(§3)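 Mature 24 h biofilms grown in TSB + 2% glucose were PBS-rinsed and exposed to the stated concentration for 18 h at 37 °C with shaking. Metabolic activity was then measured by XTT (1 mg/mL in PBS) with menadione, 2 h at 37 °C in the dark, absorbance 492 nm. Activity is expressed as OD relative to untreated TSB biofilms. Triplicate.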

The test system of experiment [7] is Staphylococcus aureus. The experiment can be described thus: Antibacterial activity against Staphylococcus aureus EMRSA-15 after 18 hrs by MTT assay. Particulars: EMRSA-15, 18 h. In a few lines: as §1
The test system of another experiment is Escherichia coli. The experiment can be described thus: Antibacterial activity against Escherichia coli ATCC 25922 after 18 hrs by MTT assay. In a few lines: as §1
The subject of experiment [8] is Staphylococcus aureus. The experiment can be described thus: Antibacterial activity against Staphylococcus aureus ATCC 25923 after 18 hrs by MTT assay. Particulars: ATCC 25923, 18 h. In a few lines: as §1
Experiment [9] deals with Staphylococcus aureus. Briefly: Antibacterial activity against Staphylococcus aureus ATCC 43300 assessed as reduction of microorganisms in biofilm at 25 ug/ml after 18 hrs by XTT assay relative to untreated control. Details: scale not given: the % may be the effect or the level left. In a few lines:
as §3

For experiment [10], the system named is Staphylococcus aureus. Briefly: Antibacterial activity against Staphylococcus aureus ATCC 29213 after 18 hrs by XTT assay. In a few lines:
as §2

Experiment [11] concerns Staphylococcus aureus. Briefly: Antibacterial activity against methicillin-resistant Staphylococcus aureus Ig5 clinical isolate assessed as reduction of microorganisms in biofilm at 25 ug/ml after 18 hrs by XTT assay relative to untreated control. Details: scale not given: the % may be the effect or the level left. In a few lines: as §3
For experiment [12], the system named is Enterococcus faecalis. The experiment can be described thus: Antibacterial activity against Enterococcus faecalis ATCC 29212 assessed as reduction of microorganisms in biofilm at 25 ug/ml after 18 hrs by XTT assay relative to untreated control. Set-up: scale not given: the % may be the effect or the level left. In a few lines:
as §3

Experiment [13] concerns Staphylococcus aureus. The experiment can be described thus: Antibacterial activity against Staphylococcus aureus XU212 after 18 hrs by MTT assay. The settings on record: XU212, 18 h. In a few lines:
as §1

For experiment [14], the system named is Staphylococcus aureus. The experiment can be described thus: Antibacterial activity against methicillin-resistant Staphylococcus aureus Ig5 clinical isolate after 18 hrs by MTT assay. The settings on record: Ig5, 18 h. In a few lines: as §1
Experiment [15] deals with Staphylococcus aureus. Briefly: Antibacterial activity against methicillin-resistant Staphylococcus aureus ATCC 43300 after 18 hrs by MTT assay. Particulars: ATCC 43300, 18 h. In a few lines: as §1
Experiment [16] concerns Staphylococcus aureus. The experiment can be described thus: Antibacterial activity against methicillin-resistant Staphylococcus aureus ATCC 43300 after 18 hrs by XTT assay. In a few lines: as §2
The test system of experiment [17] is Staphylococcus aureus. The experiment can be described thus: Antibacterial activity against Staphylococcus aureus RN4220 after 18 hrs by MTT assay. Particulars: RN4220, 18 h. In a few lines: as §1
Experiment [18] deals with Staphylococcus aureus. Briefly: Antibacterial activity against methicillin-resistant Staphylococcus aureus Ig5 clinical isolate assessed as reduction of microorganisms in biofilm at 150 ug/ml after 18 hrs by XTT assay relative to untreated control. Set-up: scale not given: the % may be the effect or the level left. In a few lines:
as §3

The subject of experiment [19] is Staphylococcus aureus. The experiment can be described thus: Antibacterial activity against Staphylococcus aureus Ig5 assessed as reduction of microorganisms in biofilm at 37.5 ug/mL after 18 hrs by XTT assay relative to untreated control. Set-up: scale not given: the % may be the effect or the level left. In a few lines:
as §3

In experiment [20] the test system is Staphylococcus aureus. Briefly: Antibacterial activity against Staphylococcus aureus ATCC 29213 assessed as reduction of microorganisms in biofilm at 150 ug/ml after 18 hrs by XTT assay relative to untreated control. Details: scale not given: the % may be the effect or the level left. In a few lines: as §3
Experiment [21] has as its system Enterococcus faecalis. Briefly: Antibacterial activity against Enterococcus faecalis ATCC 29212 assessed as reduction of microorganisms in biofilm at 37.5 ug/ml after 18 hrs by XTT assay relative to untreated control. Details: scale not given: the % may be the effect or the level left. In a few lines:
as §3

For experiment [22], the system named is Staphylococcus aureus. The experiment can be described thus: Antibacterial activity against Staphylococcus aureus ATCC 43300 assessed as reduction of microorganisms in biofilm at 37.5 ug/ml after 18 hrs by XTT assay relative to untreated control. Set-up: scale not given: the % may be the effect or the level left. In a few lines: as §3

For the molecule `C1CCC(NC2CCCCC2)CC1.CC(C)=CCC[C@]1(C)[C@@H](CC=C(C)C)C[C@]2(CC=C(C)C)C(=O)C(CC=C(C)C)=C(O)[C@@]1(C(=O)C(C)C)C2=O`, the MIC was determined as 1 µg/mL in the experiment on Enterococcus faecalis [1]; 2 µg/mL in the experiment on Staphylococcus aureus [3]; 1 µg/mL against Staphylococcus aureus [5]; 2 µg/mL against Staphylococcus aureus [7]; 1 µg/mL against Staphylococcus aureus [8]; 0.5 µg/mL against Staphylococcus aureus [13]. In addition, the MIC against Staphylococcus aureus [14] and in the experiment with Staphylococcus aureus [15] was 1 µg/mL throughout. For the same molecule, the MBIC with Enterococcus faecalis [2], in the experiment with Staphylococcus aureus [4], in the experiment on Staphylococcus aureus [10] and in the experiment with Staphylococcus aureus [16] was 25 µg/mL in each case. Besides, the Activity in the experiment on Staphylococcus aureus [6] is 45%; in the experiment on Staphylococcus aureus [9], 21%; in the experiment with Staphylococcus aureus [11] it was 33%; with Enterococcus faecalis [12] it was 34%. Further, in the experiment on Escherichia coli, the MIC entry was “inactive”.

With `CCn1cc(C(=O)O)c(=O)c2cc(F)c(N3CCNCC3)cc21` [NORFLOXACIN], the MIC amounted to 4 µg/mL (≈ 12.5 µM) against Enterococcus faecalis [1]; 32 µg/mL (≈ 100 µM) with Staphylococcus aureus [3]; 1 µg/mL (≈ 3.13 µM) with Staphylococcus aureus [17]; 2 µg/mL (≈ 6.26 µM) in the experiment on Staphylococcus aureus [5]; 0.5 µg/mL (≈ 1.57 µM) in the experiment on Staphylococcus aureus [7]; 0.12 µg/mL (≈ 0.376 µM) in the experiment with Escherichia coli (ATCC 25922, 18 h). The minimal inhibitory concentration (MIC) in the experiment with Staphylococcus aureus [8] came to 2 µg/mL (≈ 6.26 µM); against Staphylococcus aureus [13], 4 µg/mL (≈ 12.5 µM); in the experiment with Staphylococcus aureus [14] it was 2 µg/mL (≈ 6.26 µM); against Staphylococcus aureus [15], 4 µg/mL (≈ 12.5 µM).

`C1CCC(NC2CCCCC2)CC1.CC(C)CCC[C@]1(C)[C@@H](CCC(C)C)C[C@@]2(CCC(C)C)C(=O)[C@]1(C(=O)C(C)C)C(=O)C(CCC(C)C)=C2O` [OCTAHYDROHYPERFORIN DICYCLOHEXYLAMMONIUM SALT]: the MIC was found to be 4 µg/mL against Enterococcus faecalis [1]; 4 µg/mL in the experiment with Staphylococcus aureus [3]; 1 µg/mL with Staphylococcus aureus [17]; 4 µg/mL against Staphylococcus aureus [5]; 4 µg/mL in the experiment with Staphylococcus aureus [8]; 1 µg/mL against Staphylococcus aureus [13]. Besides, the MIC in the experiment on Staphylococcus aureus [14] and against Staphylococcus aureus [15] was 4 µg/mL throughout. Also, the Activity with Staphylococcus aureus [18] stood at 45%; with Staphylococcus aureus [19], 52%; with Staphylococcus aureus [20], 52%; in the experiment with Enterococcus faecalis [21] it was 45%; in the experiment on Staphylococcus aureus [22], 47%. Besides, the MBIC with Enterococcus faecalis [2] turned out to be 37.5 µg/mL; with Staphylococcus aureus [4] it was 37.5 µg/mL; in the experiment on Staphylococcus aureus [10], 150 µg/mL; in the experiment with Staphylococcus aureus [16] it was 37.5 µg/mL. In addition, in the experiment on Escherichia coli, the MIC entry was “inactive”.
